According to article PMC6982535 (Science (New York, N.Y.), 2019):
Residue numbers refer to the chain shown, from its start.

Tests used:
TREK-1 L304C = target: T1, TREK-1 L304C (Homo sapiens, UniProt O95069, L304C); assay: Cysteine-modification protection: MTS-TBAO modification of TREK-1 L304C; type: cell-based; details: 10 μM MTS-TBAO; BL-1249 50 μM, ML335 50 μM, 2-APB 1 mM; result in words
T1 sequence (O95069 1-426 L304C): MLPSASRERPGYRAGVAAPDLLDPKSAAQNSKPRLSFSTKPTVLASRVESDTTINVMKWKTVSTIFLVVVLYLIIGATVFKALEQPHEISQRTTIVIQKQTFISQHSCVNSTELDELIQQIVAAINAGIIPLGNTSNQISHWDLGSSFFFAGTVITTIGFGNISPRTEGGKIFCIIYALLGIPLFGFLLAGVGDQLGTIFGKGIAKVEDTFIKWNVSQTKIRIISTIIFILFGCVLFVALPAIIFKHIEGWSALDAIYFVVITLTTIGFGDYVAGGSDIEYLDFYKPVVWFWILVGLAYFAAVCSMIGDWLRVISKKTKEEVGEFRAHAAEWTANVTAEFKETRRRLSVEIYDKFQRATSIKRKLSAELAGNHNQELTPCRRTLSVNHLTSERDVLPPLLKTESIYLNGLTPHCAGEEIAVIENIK

TREK-2 [1] = target: T2, TREK-2 (Homo sapiens, UniProt P57789); assay: Single channel recordings of TREK-2 expressed in HEK293 cells; type: cell-based; details: TREK-2 in HEK293 cells
T2 sequence (P57789 1-538): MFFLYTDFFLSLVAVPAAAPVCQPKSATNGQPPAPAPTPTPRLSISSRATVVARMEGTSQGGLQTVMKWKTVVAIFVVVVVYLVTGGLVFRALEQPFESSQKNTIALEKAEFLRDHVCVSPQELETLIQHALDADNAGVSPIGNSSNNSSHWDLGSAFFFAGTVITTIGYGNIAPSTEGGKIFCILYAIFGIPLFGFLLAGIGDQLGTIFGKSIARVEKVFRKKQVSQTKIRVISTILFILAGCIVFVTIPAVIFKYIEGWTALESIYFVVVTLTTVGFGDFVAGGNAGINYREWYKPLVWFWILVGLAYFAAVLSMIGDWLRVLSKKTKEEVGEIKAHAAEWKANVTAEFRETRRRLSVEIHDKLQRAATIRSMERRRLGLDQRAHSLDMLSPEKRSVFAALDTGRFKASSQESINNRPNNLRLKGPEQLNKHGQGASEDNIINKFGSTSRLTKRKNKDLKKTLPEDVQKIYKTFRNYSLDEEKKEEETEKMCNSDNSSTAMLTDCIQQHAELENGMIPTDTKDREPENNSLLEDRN

TREK-1 = target: T3, TREK-1 (Homo sapiens, UniProt O95069); assay: TREK-1 channel currents in inside-out patches; type: cell-based; details: inside-out patches; result in words
T3 sequence (O95069 1-426): T1 sequence (O95069 1-426 L304C) with C304L
Procedure, shortened: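 TREK-1 currents were recorded in inside-out patches from Xenopus oocytes and evoked by voltage ramps. Currents were read at +40 mV. Concentration-response curves were obtained with and without 5 μM THexA (tetrahexylammonium). THexA inhibition of basal current was quantified separately. n ≥ 8.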

TALK-1 = target: T4, TALK-1 (Homo sapiens, UniProt Q96T55); assay: Extended screening of K2P channels with BL-1249: TALK-1; type: cell-based; details: result in words
T4 sequence (Q96T55 1-309): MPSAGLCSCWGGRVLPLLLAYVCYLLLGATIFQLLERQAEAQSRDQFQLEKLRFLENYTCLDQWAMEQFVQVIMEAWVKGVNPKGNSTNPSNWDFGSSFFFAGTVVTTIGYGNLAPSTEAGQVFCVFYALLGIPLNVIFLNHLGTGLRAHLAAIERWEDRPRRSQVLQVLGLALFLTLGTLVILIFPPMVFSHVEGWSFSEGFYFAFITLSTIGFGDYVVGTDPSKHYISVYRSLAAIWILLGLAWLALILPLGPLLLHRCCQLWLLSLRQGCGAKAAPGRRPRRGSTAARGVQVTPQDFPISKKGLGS

[2] = acidic tetrazole ring; no reference given; cited from earlier work
CNG channels = assay: BL-1249 on CNG channels; type: cell-based; details: result in words
TREK-2 [3] = target: T2, TREK-2; assay: TREK-2 channel currents, BL-1249 dose-response ± TEA or THexA; type: cell-based; details: extended screening; result in words
Procedure, shortened: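 TREK-2 concentration-response curves for test compound were run with and without intracellular blocker: 100 mM TEA (n ≥ 12) or 5 μM THexA (n ≥ 13). Inhibition of basal current by each blocker was also quantified.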

Kv1.5 = Kv1.5 (Homo sapiens, UniProt P22460); assay: BL-1249 on helix bundle-crossing gated channel Kv1.5; type: cell-based; details: result in words
Sequence of Kv1.5 (P22460 whole entry): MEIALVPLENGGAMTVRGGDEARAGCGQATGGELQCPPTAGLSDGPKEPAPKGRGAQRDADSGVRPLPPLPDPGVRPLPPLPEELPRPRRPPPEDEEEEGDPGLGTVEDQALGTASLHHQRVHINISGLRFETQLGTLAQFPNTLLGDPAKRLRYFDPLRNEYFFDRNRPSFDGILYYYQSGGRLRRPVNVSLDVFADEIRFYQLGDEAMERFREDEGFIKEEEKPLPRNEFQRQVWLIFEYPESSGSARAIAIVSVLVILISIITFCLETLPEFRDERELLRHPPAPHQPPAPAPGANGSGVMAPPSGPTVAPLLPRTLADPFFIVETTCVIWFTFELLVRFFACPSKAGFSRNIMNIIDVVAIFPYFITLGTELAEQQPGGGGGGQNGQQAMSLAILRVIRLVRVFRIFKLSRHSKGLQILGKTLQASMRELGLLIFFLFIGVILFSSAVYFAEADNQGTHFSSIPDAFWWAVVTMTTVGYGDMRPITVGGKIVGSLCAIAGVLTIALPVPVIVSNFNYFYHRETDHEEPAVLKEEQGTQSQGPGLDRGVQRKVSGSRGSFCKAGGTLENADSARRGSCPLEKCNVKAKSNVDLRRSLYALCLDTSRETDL

Kv3.1 = target: T5, Kv3.1 (Homo sapiens, UniProt P48547); assay: BL-1249 on helix bundle-crossing gated channel Kv3.1; type: cell-based; details: result in words
T5 sequence (P48547 1-511): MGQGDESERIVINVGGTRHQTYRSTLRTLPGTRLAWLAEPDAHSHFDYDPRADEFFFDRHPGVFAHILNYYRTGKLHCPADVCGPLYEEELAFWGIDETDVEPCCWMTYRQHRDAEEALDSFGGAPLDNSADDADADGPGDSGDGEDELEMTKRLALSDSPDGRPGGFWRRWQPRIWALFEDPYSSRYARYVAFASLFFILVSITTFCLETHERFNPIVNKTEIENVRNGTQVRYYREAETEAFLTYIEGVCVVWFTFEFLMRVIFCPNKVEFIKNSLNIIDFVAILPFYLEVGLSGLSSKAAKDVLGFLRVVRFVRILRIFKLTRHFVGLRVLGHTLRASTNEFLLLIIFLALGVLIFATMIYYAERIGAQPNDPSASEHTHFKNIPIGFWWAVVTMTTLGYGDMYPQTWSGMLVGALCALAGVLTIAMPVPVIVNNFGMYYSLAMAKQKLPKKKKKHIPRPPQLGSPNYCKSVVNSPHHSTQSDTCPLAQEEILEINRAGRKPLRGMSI

Structure (SMILES): c1ccc(-c2nn[nH]n2)c(Nc2cccc3c2CCCC3)c1 [BL-1249]
- time course of irreversible pore blockade by MTS-TBAO (TREK-1 L304C): markedly slowed
- single channel amplitude, outward (TREK-2 [1]; +100 mV, with BL-1249 (basal 17.7 ± 1.3), n = 7): 21.7 ± 1.4 pA
- single channel amplitude, inward (TREK-2 [1]; -100 mV, with BL-1249 (basal -29.3 ± 1.5), n = 7): -34.1 ± 1.9 pA
- open probability (TREK-2 [1]; result in words): increase in open probability
- opening / activation of TREK-1 channels (TREK-1): equal efficiency in opening
- activation of TALK-1 (TALK-1): potent activation
- pKa [2]: around 5
- activation of CNG channels (CNG channels): not activated
- activation of TREK-2 (TREK-2 [3]): potent activation
- activation of Kv1.5 (Kv1.5): not activated
- activation of Kv3.1 (Kv3.1): not activated
